Measured values: ChEMBL document CHEMBL4004822, “Thienopyrimidinone Based Sirtuin-2 (SIRT2)-Selective Inhibitors Bind in the Ligand Induced Selectivity Pocket” (J Med Chem, 2017)
pIC50: −log10 of the molar value.

Tests used:
[1] = target: T1, NAD-dependent protein deacetylase sirtuin-2 (Homo sapiens, UniProt Q8IXJ6); test: (§1) Inhibition of recombinant human C-terminal His-tagged SIRT2 (50 to 389 end residues) expressed in Escherichia coli using p53 derived (379 to 382 residues) fluorogenic peptide substrate RHKK(Ac)-AMC preincubated for 10 mins followed by substrate addition in presence of NAD+ by fluorescence assay
T1 sequence (Q8IXJ6 whole entry): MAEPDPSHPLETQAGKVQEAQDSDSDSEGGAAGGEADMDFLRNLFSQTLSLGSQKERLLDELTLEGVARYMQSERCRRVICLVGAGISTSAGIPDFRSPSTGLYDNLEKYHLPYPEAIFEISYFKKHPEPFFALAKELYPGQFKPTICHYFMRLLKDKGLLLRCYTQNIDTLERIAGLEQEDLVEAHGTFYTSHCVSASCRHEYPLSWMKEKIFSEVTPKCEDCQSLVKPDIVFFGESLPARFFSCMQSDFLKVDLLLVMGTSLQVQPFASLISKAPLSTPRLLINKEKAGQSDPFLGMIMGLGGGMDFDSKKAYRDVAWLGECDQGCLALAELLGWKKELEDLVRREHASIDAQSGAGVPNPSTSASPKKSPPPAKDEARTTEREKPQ
How it was run: (§2)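 Two-step fluorogenic assay with p53 379–382 RHKK(Ac)-AMC. Compound (from 10 mM DMSO stock) preincubated ~10 min with human SIRT before substrate addition. Developer then releases fluorophore, read at ex 360/em 460 nm.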

[2] = target: T2, NAD-dependent protein deacetylase sirtuin-2 (Homo sapiens) (UniProt Q8IXJ6); test: as §1, with “coli at 10 uM” for “coli”, “assay relative to control” for “assay”; how it was run: as §2
T2 sequence (whole entry): T1 sequence (Q8IXJ6 whole entry)

| SMILES | pIC50 [1] | inhibition [2] |
| --- | --- | --- |
| COc1ccc2ccccc2c1Cn1cnc2sc3c(c2c1=O)CCC(NCc1ccccn1)C3 (stereo not given) | 5.51 | 83% |
| O=c1c2c3c(sc2ncn1Cc1cccc2cccnc12)CC(NC1CCCc2ccccc21)CC3 (stereo not given) | 5.26 | 80% |
| COc1ccccc1Cn1cnc2sc3c(c2c1=O)CCC(NC1CCc2ccccc21)C3 (stereo not given) | 4.79 | 70% |
| O=c1c2c3c(sc2ncn1Cc1cccc2cccnc12)CC(NC1CCc2ccccc21)CC3 (stereo not given) | 5.51 | 91% |
| O=c1c2c3c(sc2ncn1Cc1cccc2ccccc12)CC(NCc1cncnc1)CC3 (stereo not given) | 5.19 | 86% |
| COc1ccc2ccccc2c1Cn1cnc2sc3c(c2c1=O)CCC(NCC1CCOC1)C3 (stereo not given) | 5.22 | 85% |
| Cc1noc(C)c1CNC1CCc2c(sc3ncn(Cc4cccc5ccccc45)c(=O)c23)C1 (stereo not given) | 5.73 | 85% |
| O=c1c2c3c(sc2ncn1Cc1ccc2ccccc2c1)CC(NCCc1ccncc1)CC3 (stereo not given) | 5.02 | 72% |
| COc1ccc(CNC2CCc3c(sc4ncn(Cc5c(OC)ccc6ccccc56)c(=O)c34)C2)cn1 (stereo not given) | 5.72 | 83% |
| COc1ccc(CNC2CCc3c(sc4ncn(Cc5ccc6ccccc6c5)c(=O)c34)C2)cc1 (stereo not given) | 5.42 | 86% |
| COc1ccc2ccccc2c1Cn1cnc2sc3c(c2c1=O)CCC(NC1CCOCC1)C3 (stereo not given) | 5.95 | 96% |
| COc1ccc2ccccc2c1Cn1cnc2sc3c(c2c1=O)CCC(NCC1CCCO1)C3 (stereo not given) | 5.72 | 90% |
| O=c1c2c3c(sc2ncn1Cc1cccc2cccnc12)CC(NCc1ccc(Cl)cc1)CC3 (stereo not given) | 5.90 | 94% |
| O=c1c2c3c(sc2ncn1Cc1cccc(-c2ccccc2)c1)CC(NCCC1CCCCC1)CC3 (stereo not given) | 5.43 | 90% |
| COc1ccc(Cn2cnc3sc4c(c3c2=O)CCC(NC2CCOCC2)C4)c2ccccc12 (stereo not given) | 5.30 | 81% |
| COc1ccc(CNCCc2sc3ncn(Cc4c(OC)ccc5ccccc45)c(=O)c3c2C)cc1 | 5.47 | 89% |
| O=c1c2c3c(sc2ncn1Cc1cccc(-c2ccccc2)c1)CC(NCC1CCOC1)CC3 (stereo not given) | 5.59 | 91% |
| COc1ccc(CNC2CCc3c(sc4ncn(Cc5cccc6cccnc56)c(=O)c34)C2)cc1 (stereo not given) | 5.74 | 95% |
| COc1cccc(CNC2CCc3c(sc4ncn(Cc5ccccc5OC)c(=O)c34)C2)c1 (stereo not given) | 4.87 | 69% |
| O=c1c2c3c(sc2ncn1Cc1cccc2ccccc12)CC(NCc1cccnc1)CC3 (stereo not given) | 5.52 | 89% |
| O=c1c2c3c(sc2ncn1Cc1ccc2ccccc2c1)CC(NCc1ccccn1)CC3 (stereo not given) | 5.06 | 81% |
| O=c1c2c3c(sc2ncn1Cc1ccc2ccccc2c1)CC(NCc1ccco1)CC3 (stereo not given) | 4.93 | 72% |
| COc1ccc(NC2CCc3c(sc4ncn(Cc5cccc6cccnc56)c(=O)c34)C2)cc1 (stereo not given) | 5.61 | 82% |
| O=c1c2c3c(sc2ncn1Cc1cccc2cccnc12)CC(Nc1ccc(F)cc1)CC3 (stereo not given) | 6.01 | 90% |

| SMILES | pIC50 [1] | inhibition [2] |
| --- | --- | --- |
| COc1ccc2ccccc2c1Cn1cnc2sc3c(c2c1=O)CCC(NCCc1ccncc1)C3 (stereo not given) | 5.56 | 95% |
| O=c1c2c3c(sc2ncn1Cc1cccc2ccccc12)CC(NCc1ccco1)CC3 (stereo not given) | 5.12 | 70% |
| COc1ccccc1CNC1CCc2c(sc3ncn(Cc4cccc5cccnc45)c(=O)c23)C1 (stereo not given) | 5.25 | 85% |
| COc1ccccc1CNC1CCc2c(sc3ncn(Cc4ccccc4OC)c(=O)c23)C1 (stereo not given) | 5.02 | 72% |
| O=c1c2c3c(sc2ncn1Cc1cccc(-c2ccccc2)c1)CC(NCCN1CCOCC1)CC3 (stereo not given) | 5.50 | 77% |
| O=c1c2c3c(sc2ncn1Cc1cccc2ccccc12)CC(NCc1ccncc1)CC3 (stereo not given) | 5.45 | 92% |
| O=c1c2c3c(sc2ncn1Cc1cccc2cccnc12)CC(NCCC1CCCCC1)CC3 (stereo not given) | 5.23 | 81% |
| Cc1nn(C)c(C)c1CNC1CCc2c(sc3ncn(Cc4cccc5ccccc45)c(=O)c23)C1 (stereo not given) | 5.38 | 85% |
| O=c1c2c3c(sc2ncn1Cc1cccc2cccnc12)CC(NCc1ccncc1)CC3 (stereo not given) | 5.43 | 83% |
| COc1ccc2ccccc2c1Cn1cnc2sc3c(c2c1=O)CCC(NCc1c(C)nn(C)c1C)C3 (stereo not given) | 5.29 | 94% |
| COc1ccc(CNC2CCc3c(sc4ncn(Cc5cccc6ccccc56)c(=O)c34)C2)cn1 (stereo not given) | 5.12 | 75% |
| O=c1c2c3c(sc2ncn1Cc1cccc(-c2ccccc2)c1)CC(NCCN1CCCC1)CC3 (stereo not given) | 5.42 | 77% |
| O=c1c2c3c(sc2ncn1Cc1cccc2cccnc12)CC(NCc1cccc(Cl)c1)CC3 (stereo not given) | 5.55 | 88% |
| O=c1c2c3c(sc2ncn1Cc1cccc2ccccc12)CC(NCCc1ccncc1)CC3 (stereo not given) | 5.24 | 75% |
| COc1ccccc1Cn1cnc2sc3c(c2c1=O)CCC(NCC1CCCCC1)C3 (stereo not given) | 5.04 | 79% |
| COc1ccc2ccccc2c1Cn1cnc2sc(CCNCc3ccncc3)c(C)c2c1=O | 5.53 | 94% |
| O=c1c2c3c(sc2ncn1Cc1ccc2ccccc2c1)CC(NCc1ccncc1)CC3 (stereo not given) | 5.50 | 92% |
| O=c1c2c3c(sc2ncn1Cc1cccc2cccnc12)CC(NCc1ccccc1)CC3 (stereo not given) | 5.60 | 93% |
| O=c1c2c3c(sc2ncn1Cc1ccc2ccccc2c1)CC(NCc1cncnc1)CC3 (stereo not given) | 5.28 | 88% |
| O=c1c2c3c(sc2ncn1Cc1ccc2ccccc2c1)CC(NCc1ccccc1)CC3 (stereo not given) | 5.26 | 71% |
| COc1ccc2ccccc2c1Cn1cnc2sc3c(c2c1=O)CCC(NCc1ccncc1)C3 (stereo not given) | 5.92 | 95% |
| COc1ccc2ccccc2c1Cn1cnc2sc3c(c2c1=O)CCC(NCC1CCCCC1)C3 (stereo not given) | 5.78 | 97% |
| Cc1nn(C)c(C)c1CNC1CCc2c(sc3ncn(Cc4ccc5ccccc5c4)c(=O)c23)C1 (stereo not given) | 5.13 | 87% |
| COc1ccc(CNC2CCc3c(sc4ncn(Cc5cccc6ccccc56)c(=O)c34)C2)cc1 (stereo not given) | 5.49 | 78% |

| SMILES | pIC50 [1] | inhibition [2] |
| --- | --- | --- |
| O=c1c2c3c(sc2ncn1Cc1cccc2cccnc12)CC(NCC1CCCCC1)CC3 (stereo not given) | 5.61 | 94% |
| COc1ccccc1CNC1CCc2c(sc3ncn(Cc4ccc5ccccc5c4)c(=O)c23)C1 (stereo not given) | 5.37 | 75% |
| COc1ccc2ccccc2c1Cn1cnc2sc(CCNCc3cccnc3)c(C)c2c1=O | 5.67 | 93% |
| COc1ccc2ccccc2c1Cn1cnc2sc(CCNC3CCOCC3)c(C)c2c1=O | 5.09 | 68% |
| COc1ccc2ccccc2c1Cn1cnc2sc3c(c2c1=O)CCC(NCc1ccco1)C3 (stereo not given) | 5.28 | 78% |
| O=c1c2c3c(sc2ncn1Cc1cccc2ccccc12)CC(NCCc1cccnc1)CC3 (stereo not given) | 5.02 | 80% |
| O=c1c2c3c(sc2ncn1Cc1ccc2ccccc2c1)CC(NCC1CCCO1)CC3 (stereo not given) | 4.88 | 71% |
| Cc1ccc(NC2CCc3c(sc4ncn(Cc5cccc6cccnc56)c(=O)c34)C2)cc1 (stereo not given) | 5.37 | 78% |
| COc1ccccc1CNC1CCc2c(sc3ncn(Cc4c(OC)ccc5ccccc45)c(=O)c23)C1 (stereo not given) | 5.65 | 89% |
| COc1ccc2ccccc2c1Cn1cnc2sc3c(c2c1=O)CCC(NCc1c(C)noc1C)C3 (stereo not given) | 5.40 | 87% |
| O=c1c2c3c(sc2ncn1Cc1cccc2cccnc12)CC(NCc1ccco1)CC3 (stereo not given) | 5.38 | 80% |
| COc1ccc(CNC2CCc3c(sc4ncn(Cc5ccc6ccccc6c5)c(=O)c34)C2)cn1 (stereo not given) | 4.99 | 76% |
| O=c1c2c3c(sc2ncn1Cc1cccc2cccnc12)CC(NCc1cccs1)CC3 (stereo not given) | 5.59 | 88% |
| COc1ccc2ccccc2c1Cn1cnc2sc3c(c2c1=O)CCC(NCc1cccs1)C3 (stereo not given) | 5.22 | 69% |
| COc1ccc2ccccc2c1Cn1cnc2sc3c(c2c1=O)CCC(NCCc1cccnc1)C3 (stereo not given) | 4.99 | 66% |
| O=c1c2c3c(sc2ncn1Cc1cccc(-c2ccccc2)c1)CC(NC1CCOCC1)CC3 (stereo not given) | 5.76 | 93% |
| Cc1noc(C)c1CNC1CCc2c(sc3ncn(Cc4cccc5cccnc45)c(=O)c23)C1 (stereo not given) | 5.16 | 80% |
| O=c1c2c3c(sc2ncn1Cc1cccc2ccccc12)CC(NCC1CCCO1)CC3 (stereo not given) | 4.90 | 67% |
| O=c1c2c3c(sc2ncn1Cc1ccc2ccccc2c1)CC(NCCc1cccnc1)CC3 (stereo not given) | 5.06 | 77% |
| O=c1c2c3c(sc2ncn1Cc1cccc2cccnc12)CC(NCc1ccccc1Cl)CC3 (stereo not given) | 5.42 | 85% |
| O=c1c2c3c(sc2ncn1Cc1cccc2ccccc12)CC(NCc1ccccn1)CC3 (stereo not given) | 5.11 | 81% |
| COc1ccc2ccccc2c1Cn1cnc2sc3c(c2c1=O)CCC(NCc1cccc(F)c1)C3 (stereo not given) | 5.39 | 73% |
